Screening results: PubChem, several laboratories
Only some compounds are listed: those with a hit (about 4.9% of all), similar ones and a draw of the others.
STAT1 activator: activators of IFN-gamma induced STAT1 signaling. NIH 3T3 STAT1-luciferase reporter, luminescence; 100% = IFN-gamma alone, no compound. activation (% of control), % at 5.5 µM. hit rate 2.6% among 200,000. AID 932;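 active = activation above the screen-wide mean activation plus 3 SD, cut at about 130% in these data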
STAT1 inh: inhibitors of IFN-gamma induced STAT1 signaling; NIH 3T3 STAT1-luciferase reporter, luminescence; hit rate 0.35% among 200,000; inhibition, % at 5.5 µM;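 active = inhibition above a set limit, the mean inhibition across all tested compounds plus 3 SD, cut at about 34% in these data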
STAT3 activator: activators of IL-6 induced STAT3 signaling. AID 871. activation (% of control), % at 5.6 µM. U3A cells, IL-6 STAT3-luciferase reporter, luminescence; 100% = signal with IL-6 EC80 alone. hit rate 0.91% among 190,000;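 active = activation above the screen-wide mean of compound activation plus 3 SD, cut at about 130% in these data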
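System – human U3A cells carrying STAT3-luciferase construct · Probe or stimulus – Interleukin-6, 33 ng/mL · Schedule – compound 1 h, then IL-6 6 h at 37 °C · Signal – luminescence from STAT3-driven luciferase reporter · Evaluation – percent of IL-6-only median luminescence · Benchmarks – IL-6-only high control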
APP 5'UTR act: activates APP 5'UTR luciferase reporter; hit rate 1% among 190,000; SH-SY5Y APP 5'UTR luciferase reporter, luminescence; zero percent = DMSO vehicle wells; activation, % at 2 µM;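 active = activation above a set limit, based on mean plus 3 SD of controls, cut at about 140% in these data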
STAT3 blocker: STAT3 signaling inhibition; U3A cells, IL-6 STAT3-luciferase reporter, luminescence; host cell line lacks STAT1; inhibition, % at 5.5 µM; hit rate 0.89% among 190,000; AID 862;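 active = inhibition above the mean inhibition across all screened compounds plus 3 SD, cut at about 44% in these data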
NF-kB expr up: raises NF-kB expression in human neuronal cells | NF-kB reporter expression; hits give high values | fold change at 12.5 µM | hit rate 1.6% among 190,000 | AID 1239; in the data active = fold change above about 3.3
STAT1 activ conf: confirmation of STAT1 signaling activators; shares compounds with STAT1 activator; AID 1262; hit rate 97% among 1,200; activation (% of control), % at 5.7 µM; NIH 3T3 STAT1-luciferase reporter, IFN-gamma potentiation, luminescence; 100% = IFN-gamma EC80 alone, no compound;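 active = activation above a set limit carried over from the earlier primary STAT1 screen, cut at about 140% in these data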
NFkB act STAT1ct: activates NF-kappaB, counter-screen to STAT1 activators. shares compounds with STAT1 activator. HEK293T NF-kB luciferase reporter, TNF-alpha stimulated, luminescence; 100% = TNF-alpha with vehicle only. activation (% of control), % at 5.7 µM. hit rate 43% among 1,200. AID 1306;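 active = activation above the mean of solvent-only control wells plus 3 SD, set per campaign, cut at about 130% in these data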;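 also: TNF-alpha given at a submaximal dose yielding about 80% of full reporter signal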
STAT3 act STAT1c: human STAT3 activation in STAT1 activator counter-screen; shares compounds with STAT1 activator; U3A cells STAT3-luciferase reporter, IL-6, luminescence; cells lack STAT1; 100 = IL-6 alone, no compound effect; activation (% of control), % at 5.7 µM; AID 1316; hit rate 46% among 1,200;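 active = activation above the solvent-only control well mean plus 3 SD, set per plate batch, cut at about 110% in these data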;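 also: higher means more STAT3 reporter activation so hits are non-selective activators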
A number is an active result; 0 = inactive; - = not tested or not shown.

SMILES	STAT1 activator	STAT1 inh	STAT3 activator	APP 5'UTR act	STAT3 blocker	NF-kB expr up	STAT1 activ conf	NFkB act STAT1ct	STAT3 act STAT1c
CN(C(=O)CCCN1C(=O)c2cccc3cccc(c23)C1=O)c1ccccc1	0	0	0	0	0	0	-	-	-
COc1ccc2c(c1)c(=O)c(C(=O)O)c(-c1ccc3c(c1)OCO3)n2C	0	0	0	0	0	0	-	-	-
CC1=NN(C(=O)c2ccc(C)o2)C(O)(c2ccccc2)C1 (stereo unspecified)	159	0	0	0	0	0	0	0	0
O=C(NC1CCCC1)C(=O)N(Cc1cccnc1)C(C(=O)NCC1CCCO1)c1ccco1 (stereo unspecified)	0	0	0	0	0	0	-	-	-
CC(C)=CC(=O)Nc1ccc(Br)cc1	154	0	0	0	0	5.6	172	141	0
Cc1ccc(NC(=S)c2nc3ccccc3[nH]2)c(C)c1	168.8	0	0	0	0	0	190.5	0	112.7
COc1ccc(/C(N)=N/OC(=O)CCc2ccccc2)cc1OC	0	0	0	0	0	0	-	-	-
CCC(CO)NCC#Cc1ccccc1 (stereo unspecified)	0	0	0	0	0	0	-	-	-
O=C(c1ccc(F)cc1)N1CCCCC(Sc2nnnn2-c2ccccc2)C1=O (stereo unspecified)	0	0	0	0	0	0	-	-	-
Clc1ccc(-c2cn3c(n2)-c2ccccc2C3)cc1Cl	196	0	0	166	0	9.7	258	134	135
COc1ccc(-c2csc(NC(=S)NC(=O)/C=C/c3ccco3)n2)cc1OC	0	0	0	0	0	0	-	-	-
CC(C)c1cccc(C(C)C)c1NC(=O)Cn1c(=O)cnc2ccccc21	0	0	0	0	0	0	-	-	-
Nc1nnc(-c2ccc(Cl)c(Cl)c2)s1	0	0	0	0	0	0	-	-	-
CCS(=O)(=O)Nc1ccc2[nH]c(=O)[nH]c2c1	0	0	0	0	0	0	-	-	-
Cc1ccc2cc3c(N)c(C(=O)N4CCOCC4)sc3nc2c1	156	0	0	178	0	0	0	0	111
Clc1ccc2nc(N3CCCCC3)sc2c1	166.0	0	0	173.0	0	4.87	207.5	137.9	0
O=C(Nc1nc2c(s1)CCc1ccccc1-2)c1cccs1	0	0	0	0	0	0	-	-	-
COc1ccc(-c2csc(Nc3ccc(S(N)(=O)=O)cc3)n2)cc1	0	0	0	-	0	0	-	-	-
O=[N+]([O-])C(/C=C(\Cl)[N+](=O)[O-])=C(N1CCCCC1)N1CCCCC1	0	0	0	0	0	0	-	-	-
COc1ccc(-c2cc(=O)c3ccccc3s2)cc1	179	0	0	0	0	5.6	223	136	120
COc1cc(SC)ccc1C(=O)NCCc1ccccc1	161	0	0	0	0	3.5	169	0	144
COc1ccccc1NC(=O)N1CCN(c2ncccn2)CC1	0	0	0	0	0	0	-	-	-
O=C(c1ccc(Cl)cc1)c1cnc(-c2ccccc2)s1	0	0	0	0	0	0	-	-	-
CC(=O)Nc1ccc(N=Nc2ccccc2)cc1	152	0	0	0	0	5.3	188	0	0
CN(C)S(=O)(=O)c1cccc(C(=O)N(Cc2ccc(F)cc2)Cc2ccco2)c1	0	0	0	0	0	0	-	-	-
SMILES	STAT1 activator	STAT1 inh	STAT3 activator	APP 5'UTR act	STAT3 blocker	NF-kB expr up	STAT1 activ conf	NFkB act STAT1ct	STAT3 act STAT1c
N/C(=N\OC(=O)c1ccco1)c1cccc([N+](=O)[O-])c1	0	0	0	0	0	0	-	-	-
O=C(COC(=O)c1ccccc1NC(=O)C1CC1)c1ccc2c(c1)OCCO2	159	0	0	0	0	0	170	0	0
Cc1ccc(Nc2nnc(SC(C)C(=O)Nc3c(C)n(C)n(-c4ccccc4)c3=O)s2)cc1 (stereo unspecified)	0	0	0	0	0	0	-	-	-
COc1ccc2oc(=O)c(C(=O)C[n+]3cccc(C)c3)cc2c1	0	0	0	0	0	0	-	-	-
COc1cc(SC)ccc1C(=O)Nc1ccc2c(c1)OCO2	153	0	0	170	0	7.6	250	136	0
COc1ccccc1OCC(=O)OCC(=O)Nc1sccc1C(N)=O	0	0	0	0	0	0	-	-	-
Clc1ccc(-c2cnn3c(-c4ccncc4)ccnc23)cc1	157	0	0	221	0	3.6	237	0	0
CCc1ccc(C2c3[nH]c4ccccc4c3CCN2C(=O)CNC(N)=O)cc1 (stereo unspecified)	0	0	0	0	0	0	-	-	-
Brc1ccc2nc(-c3c[nH]c4ccccc34)cn2c1	194	0	0	213	0	0	287	143	113
COc1ccc(-c2csc(Nc3ncccc3C)n2)cc1	185.4	0	0	154.3	0	12.4	253.4	143.4	0
Cc1ccc(N=C/C(C(=O)C(F)(F)F)=C(\O)c2ccco2)cc1Cl	183	0	0	136	0	6.1	221	0	144
CC(=O)OC(C(=O)NCCN1CCOCC1)c1c(F)cccc1F (stereo unspecified)	0	0	0	0	0	0	-	-	-
Clc1ccc(-n2nnnc2-c2ccccc2)cc1Cl	0	0	0	0	0	0	-	-	-
COCc1c(Br)c(C)nc(OCC(=O)N/N=C/c2cc(C)n(-c3ccc([N+](=O)[O-])cc3)c2C)c1C#N	0	0	0	0	0	0	-	-	-
Cc1ccc(/C=N/c2sc3c(c2C#N)CCC3)o1	167	0	0	0	0	0	188	135	0
CC(=O)Nc1ccc2nc(CN3CCN(Cc4ccc(F)cc4)C(CCO)C3)ccc2c1 (stereo unspecified)	0	0	0	0	0	0	-	-	-
Cc1cnc(C(=O)N2CCCC(C(=O)c3ccc(Cl)cc3C)C2)cn1 (stereo unspecified)	0	0	0	0	0	0	-	-	-
COc1ccc(-c2csc(Nc3ccccc3)n2)cc1	180.1	0	0	195.4	0	5.43	231.8	152.2	0
CSc1nsc(SCC(=O)Nc2nc3ccccc3s2)n1	0	0	0	0	0	0	-	-	-
CC1Cc2ccccc2N1C(=O)/C=C/c1cccc(F)c1 (stereo unspecified)	157.8	0	0	189.0	0	6.28	202.2	140.8	0
O=C(CCc1nnc(CCCCc2ccccc2)o1)NCCc1cccnc1	0	0	0	0	0	0	-	-	-
Cc1cc(C(=O)Nc2ccccc2)oc1C	154.7	0	0	0	0	3.45	169.8	135.8	0
CCS(=O)(=O)N1Cc2ccccc2CC1C(=O)Nc1nc2ccccc2s1 (stereo unspecified)	174	0	0	210	0	0	230	0	119
C/C(=N\NC(=O)c1ccc2c(c1)OCO2)c1ccc2c(c1)OCO2	0	0	0	0	0	0	-	-	-
CCOC(=O)c1sc(-c2ccc(OC)cc2)cc1N	156.7	0	0	158.7	0	7.1	205.5	136.8	0
